Molecules are shown by their SMILES. Values after ≈ are worked out from the molar mass of the structure shown. Active and inactive are the calls of the source.

We go through ten compounds from ChEMBL document CHEMBL4680106, “Rational Design of Dimeric Lysine N-Alkylamides as Potent and Broad-Spectrum Antibacterial Agents” (J Med Chem, 2018).

Data set [1] concerns Staphylococcus aureus. The data set can be described thus: Antimicrobial activity against methicillin-resistant Staphylococcus aureus ATCC 33591 assessed as inhibition of bacterial growth by broth microdilution method. It is filed as functional. An outline of the steps:
(§1)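 Broth microdilution following a previously reported procedure. MIC was taken as the lowest concentration with no turbidity, meaning complete growth inhibition over the incubation period.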
In general terms: Broth dilution looks for growth in wells or tubes with falling amounts of substance.

The subject of data set [2] is Escherichia coli. The data set can be described thus: Antimicrobial activity against Escherichia coli ATCC 25922 assessed as inhibition of bacterial growth by broth microdilution method. In kind it is functional.
Data set [3] relates to Enterococcus faecalis. The data set can be described thus: Antimicrobial activity against vancomycin-resistant Enterococcus faecalis assessed as inhibition of bacterial growth by broth microdilution method. It is filed as functional. Put shortly:
as §1

Data set [4] relates to Staphylococcus epidermidis. Nature of the data set: Antimicrobial activity against methicillin-resistant Staphylococcus epidermidis RP62A assessed as inhibition of bacterial growth by broth microdilution method. In kind it is functional. An outline of the steps:
as §1

Data set [5] in a line: Induction of hemolysis in human RBC incubated for 1 hr. In kind it is cell-based, Erythrocyte. The following applies: human red blood cells (erythrocytes). An outline of the steps: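 Human RBCs pelleted at 3000 rpm for 10 min and made 5% v/v in 1x PBS, mixed 1:1 with compound at several concentrations, 37 °C for 1 h. Spun at 3500 rpm for 10 min; diluted supernatant read at 540 nm. Hemolysis % referenced to 2% Triton X-100 (100%) and PBS (0%). Three repeats, duplicates each.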

Data set [6] has as its system Pseudomonas aeruginosa. Nature of the data set: Antimicrobial activity against Pseudomonas aeruginosa ATCC 27853 assessed as inhibition of bacterial growth by broth microdilution method. It is filed as functional.
For data set [7], the system named is Staphylococcus aureus. Nature of the data set: Antimicrobial activity against methicillin-resistant Staphylococcus aureus ATCC 33591 grown under presence of test compound at 1/2 MIC assessed as inhibition of bacterial growth measured after 14 passages by broth microdilution method relative to wild type. In kind it is functional. An outline of the steps: (§2)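 Initial MIC by the standard broth microdilution procedure. Bacteria from the 1/2 MIC wells were made into a suspension of about 10^6 CFU/mL, incubated with compound at 37 °C for 24 h, and the MIC was measured again. This was repeated daily for 14 passages.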

Data set [8] relates to Staphylococcus aureus. The data set can be described thus: Bactericidal activity against methicillin-resistant Staphylococcus aureus ATCC 33591 assessed as bacterial killing by measuring reduction in bacterial colony count at 64 times MIC incubated for 2 hrs by time-kill kinetics method. In kind it is functional, organism-based. Put shortly:
(§3)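 MRSA were grown in tryptic soy broth to 10^6 CFU/mL and exposed to compound at multiples of MIC, sampled for up to 2 h. Aliquots were diluted 10^2–10^4-fold and plated on TSB agar, incubated 24 h at 37 °C, and colonies counted. Run three times.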

For data set [9], the system named is Escherichia coli. Nature of the data set: Inhibition of biofilm formation in Escherichia coli ATCC 25922 at 3 ug/ml incubated overnight by crystal violet staining based method. It is filed as functional. Put shortly: (§4)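 Overnight-grown (12 h) bacteria diluted 1:100 into 10% MHII broth and incubated with compound overnight at 37 °C. OD600 recorded, then biomass by crystal violet, expressed as CV OD/growth OD and normalized to untreated control. Triplicate, mean ± STDEV.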

The test system of data set [10] is Cell membrane. The data set can be described thus: Induction of cell membrane integrity loss in methicillin-resistant Staphylococcus aureus ATCC 33591 at 5 ug/ml incubated for 2 hrs by TEM analysis. To be noted: dose 5.0 µg/ml.
Data set [11] deals with Staphylococcus aureus. Nature of the data set: Bactericidal activity against methicillin-resistant Staphylococcus aureus ATCC 33591 assessed as bacterial killing by measuring reduction in bacterial colony count at 16 to 32 x MIC measured within 10 mins by time-kill kinetics method. To be noted: dose 16-32 x MIC; time min <=10.
Data set [12] deals with Cell membrane. The data set can be described thus: Induction of cell membrane disruption in methicillin-resistant Staphylococcus aureus ATCC 33591 at 2 times MIC incubated for 2 hrs by DAPI and PI staining based optical microscopy. An outline of the steps: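 Bacteria at about 2 × 10^6 cells were treated at 2 × MIC for 2 h, then centrifuged and washed in PBS. They were stained with PI (5 µg/mL) and then DAPI (10 µg/mL), each for 15 min in the dark at 0 °C. Imaged by oil-immersion light microscopy at 100×. Untreated controls were processed identically. Three runs in duplicate.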

Data set [13] has as its system Escherichia coli. Nature of the data set: Antimicrobial activity against Escherichia coli ATCC 25922 grown under presence of test compound at 1/2 MIC assessed as inhibition of bacterial growth measured after 14 passages by broth microdilution method relative to wild type. It is filed as functional, organism-based. An outline of the steps: as §2
In data set [14] the test system is Staphylococcus aureus. The data set can be described thus: Bactericidal activity against methicillin-resistant Staphylococcus aureus ATCC 33591 assessed as bacterial killing at 6.25 to 12.5 ug/ml incubated for 2 hrs by time-kill kinetics method. To be noted: dose 6.25-12.5 µg/ml. It is filed as functional, organism-based. Put shortly: as §3
In data set [15] the test system is Escherichia coli. The data set can be described thus: Inhibition of biofilm formation in Escherichia coli ATCC 25922 at 1.5 ug/ml incubated overnight by crystal violet staining based method. It is filed as functional. Put shortly: as §4
Data set [16] has as its system Cell membrane. The data set can be described thus: Induction of membrane depolarization in methicillin-resistant Staphylococcus aureus ATCC 33591 assessed as induction of membrane potential loss at 5 ug/ml incubated for 30 mins by DiSC3(5) dye based bacterial membrane depolarization assay. The following applies: dose 5.0 µg/ml. An outline of the steps:
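Mid-log MRSA were washed and resuspended at 10^8 CFU/mL in a 1:1:1 mix of 5 mM glucose, 5 mM HEPES and 100 mM KCl, with 2 µM DiSC3(5). Fluorescence (ex 622/em 670 nm) was read at room temperature until it reached its minimum after about 20 min. Compound was then added and the fluorescence rise recorded. Untreated negative control. Three runs in duplicate.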

Data set [17] concerns Cell membrane. The data set can be described thus: Induction of cell membrane disruption in Escherichia coli ATCC 25922 at 2 times MIC incubated for 2 hrs by DAPI and PI staining based optical microscopy. An outline of the steps:
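Cells grown to ~2 × 10^6 cells, exposed 2 h, pelleted at 3000g for 15 min and PBS-washed. Stained with PI (5 µg/mL) then DAPI (10 µg/mL in water), each 15 min in the dark at 0 °C, then PBS-washed. Untreated controls handled identically. Imaged by 100x oil-immersion light microscopy; three repeats, duplicates each.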

`CCCCCCCCNC(=O)[C@H](CCCCN)NC(=O)c1ccc(C(=O)N[C@@H](CCCCN)C(=O)NCCCCCCCC)cc1`: the MIC worked out at 1.5 µg/mL (≈ 2.33 µM) in data set [1], 0.75 µg/mL (≈ 1.16 µM) in data set [2], 3 µg/mL (≈ 4.65 µM) in [4] and 3 µg/mL (≈ 4.65 µM) in data set [6]. Besides, the MIC entry in data set [3] was “inactive”. Besides, the HC50 at 1 h in data set [5] is above 250 µg/mL.

In the case of `CCCCCCCCCCNC(=O)[C@H](CCCCN)NC(=O)c1ccc(C(=O)N[C@@H](CCCCN)C(=O)NCCCCCCCCCC)cc1`, the MIC in data set [1] was 1.5 µg/mL (≈ 2.14 µM); in [2], 3 µg/mL (≈ 4.28 µM); in data set [3] it was 3 µg/mL (≈ 4.28 µM); in [4], 6 µg/mL (≈ 8.56 µM). The compound further showed a 50% haemolytic concentration (HC50) at 1 h in [5] of 250 µg/mL. Further, in data set [6], the MIC result is “inactive”.

As to `CCCCCCCCCCCCNC(=O)[C@H](CCCCN)NC(=O)c1ccc(C(=O)N[C@@H](CCCCN)C(=O)NCCCCCCCCCCCC)cc1`, the MIC in data set [1] came out at 3 µg/mL (≈ 3.96 µM); in data set [2] it was 3 µg/mL (≈ 3.96 µM); in data set [4], 6 µg/mL (≈ 7.92 µM); in data set [6], 12 µg/mL (≈ 15.8 µM). The MIC entry in data set [3] was “inactive”. The HC50 at 1 h in [5] was above 250 µg/mL.

`CCn1cc(C(=O)O)c(=O)c2cc(F)c(N3CCNCC3)cc21` [NORFLOXACIN]: the Ratio in data set [7] was above 80. In addition, the outcome in data set [8] was inactive.

Take `CCCCCCCCCCCCCNC(=O)[C@H](CCCCN)NC(=O)c1ccc(C(=O)N[C@@H](CCCCN)C(=O)NCCCCCCCCCCCCC)cc1`: the minimum inhibitory concentration (MIC) in data set [1] and in data set [4] was 6 µg/mL (≈ 7.64 µM) throughout. Also, the MIC result in [2], in data set [3] and in data set [6] was “inactive” in each case.

On to `CCCCCCCCCNC(=O)[C@H](CCCCN)NC(=O)c1ccc(C(=O)N[C@@H](CCCCN)C(=O)NCCCCCCCCC)cc1`, for which the MIC in data set [1] is 0.75 µg/mL (≈ 1.11 µM); in [2], 0.75 µg/mL (≈ 1.11 µM); in data set [3], 3 µg/mL (≈ 4.46 µM); in data set [4], 1.5 µg/mL (≈ 2.23 µM); in [6], 3 µg/mL (≈ 4.46 µM). The outcome in data set [7], in data set [10], in data set [12], in [13], in data set [16] and in data set [17] was Active. In data set [9], this compound gave an inhibition at 3 µg/mL of 70%. Besides, the Activity in [11] stood at 3.74 log10CFU/ml. Also, the HC50 at 1 h in data set [5] stood at 180 µg/mL. The outcome in data set [14] was inactive. In [15], the inhibition at 1.5 µg/mL was 50%.

Regarding `NCCCC[C@H](NC(=O)c1ccc(C(=O)N[C@@H](CCCCN)C(=O)NCc2ccc(-c3ccccc3)cc2)cc1)C(=O)NCc1ccc(-c2ccccc2)cc1`, the MIC is 3 µg/mL (≈ 3.98 µM) in data set [1], 3 µg/mL (≈ 3.98 µM) in data set [2], 6 µg/mL (≈ 7.97 µM) in [4] and 12 µg/mL (≈ 15.9 µM) in [6]. The MIC entry in data set [3] was “inactive”. In data set [5], this compound showed an HC50 at 1 h above 250 µg/mL.

Take `CCCCCCCCCCCCCCNC(=O)[C@H](CCCCN)NC(=O)c1ccc(C(=O)N[C@@H](CCCCN)C(=O)NCCCCCCCCCCCCCC)cc1`: the MIC result in [1], in [2], in data set [3], in data set [4] and in data set [6] was “inactive” in each case.

Regarding `CCCCCCNC(=O)[C@H](CCCCN)NC(=O)c1ccc(C(=O)N[C@@H](CCCCN)C(=O)NCCCCCC)cc1`, the MIC result in [1], in data set [2], in [3], in data set [4] and in data set [6] was “inactive” in each case.

As for `CCCCCCCNC(=O)[C@H](CCCCN)NC(=O)c1ccc(C(=O)N[C@@H](CCCCN)C(=O)NCCCCCCC)cc1`, the MIC result in data set [1], in data set [3], in [4] and in data set [6] was “inactive” in each case. Besides, the minimal inhibitory concentration (MIC) in data set [2] came to 6 µg/mL (≈ 9.73 µM).

In general, MIC refers to the smallest concentration in the dilution series that meets the test's criterion for growth inhibition. The HC50 is the concentration giving 50% haemolysis. A lower HC50 goes with more damage to red cells. For orientation: inhibition means the share of the control response that was lost under treatment. Read a low inhibition as a response near the control.
